ChEMBL document CHEMBL2434944, “Novel acetamidothiazole derivatives: synthesis and in vitro anticancer evaluation” (Eur J Med Chem, 2013)

Assays:
UACC-257 = assay: Growth inhibition of human UACC257 cells assessed as cell growth at 10^-5 M after 48 hrs by sulforhodamine B assay relative to control; type: functional; settings: UACC-257, 48 h, read-out: Activity
Procedure, shortened: (§1)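 NCI-60 single-dose screen, 10^-5 M final. Cells grown in RPMI 1640 with 5% FBS and 2 mM L-glutamine, seeded at 5,000–40,000 cells/well by doubling time. Preincubated 24 h at 37°C, 5% CO2. Compound in DMSO, diluted in medium with gentamicin, then 48 h exposure. Fixed with cold TCA, SRB stained, A515 read. Percent growth vs untreated control, time-zero plate corrected.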

SF-539 = assay: Growth inhibition of human SF539 cells assessed as cell growth at 10^-5 M after 48 hrs by sulforhodamine B assay relative to control; type: functional; settings: SF-539, 48 h, read-out: Activity
Procedure, shortened: (§2)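 NCI-60 single-dose screen at 10^-5 M. Cells grown in RPMI 1640 with 5% FBS and 2 mM L-glutamine, plated at 5,000–40,000 cells/well according to doubling time, and preincubated 24 h at 37°C, 5% CO2. Compound dissolved in DMSO and added. Exposure 48 h. Adherent cells fixed with cold TCA (10% final), suspension cells with 16% final TCA. Read-out is 0.4% SRB staining, dye solubilised in 10 mM Tris, absorbance at 515 nm. Percent growth is calculated against the time-zero plate and untreated control.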

DU-145 = assay: Growth inhibition of human DU145 cells assessed as cell growth at 10^-5 M after 48 hrs by sulforhodamine B assay relative to control; type: functional; settings: DU-145, 48 h, read-out: Activity; procedure, shortened: as §2
M14 = assay: Growth inhibition of human M14 cells assessed as cell growth at 10^-5 M after 48 hrs by sulforhodamine B assay relative to control; type: functional; settings: M14, 48 h, read-out: Activity; procedure, shortened: as §2
SW-620 = assay: Growth inhibition of human SW620 cells assessed as cell growth at 10^-5 M after 48 hrs by sulforhodamine B assay relative to control; type: functional; settings: SW-620, 48 h, read-out: Activity; procedure, shortened: as §1
ACHN = assay: Growth inhibition of human ACHN cells assessed as cell growth at 10^-5 M after 48 hrs by sulforhodamine B assay relative to control; type: functional; settings: read-out: Activity; procedure, shortened: as §2
MDA-MB-468 = assay: Growth inhibition of human MDA-MB-468 cells assessed as cell growth at 10^-5 M after 48 hrs by sulforhodamine B assay relative to control; type: functional; settings: MDA-MB-468, 48 h, read-out: Activity; procedure, shortened: as §2
UACC-62 = assay: Growth inhibition of human UACC62 cells assessed as cell growth at 10^-5 M after 48 hrs by sulforhodamine B assay relative to control; type: functional; settings: UACC-62, 48 h, read-out: Activity; procedure, shortened: as §1
SR = assay: Growth inhibition of human SR cells assessed as cell growth at 10^-5 M after 48 hrs by sulforhodamine B assay relative to control; type: functional; settings: read-out: Activity; procedure, shortened: as §1
TK-10 = assay: Growth inhibition of human TK10 cells assessed as cell growth at 10^-5 M after 48 hrs by sulforhodamine B assay relative to control; type: functional; settings: TK-10, 48 h, read-out: Activity; procedure, shortened: as §1
MCF7 = assay: Growth inhibition of human MCF7 cells assessed as cell growth at 10^-5 M after 48 hrs by sulforhodamine B assay relative to control; type: functional; settings: MCF7, 48 h, read-out: Activity; procedure, shortened: as §2
SK-MEL-28 = assay: Growth inhibition of human SK-MEL-28 cells assessed as cell growth at 10^-5 M after 48 hrs by sulforhodamine B assay relative to control; type: functional; settings: SK-MEL-28, 48 h, read-out: Activity; procedure, shortened: as §2
OVCAR-4 = assay: Growth inhibition of human OVCAR4 cells assessed as cell growth at 10^-5 M after 48 hrs by sulforhodamine B assay relative to control; type: functional; settings: OVCAR-4, 48 h, read-out: Activity; procedure, shortened: as §2
NCI-H460 = assay: Growth inhibition of human NCI-H460 cells assessed as cell growth at 10^-5 M after 48 hrs by sulforhodamine B assay relative to control; type: functional; settings: NCI-H460, 48 h, read-out: Activity; procedure, shortened: as §2
HOP-62 = assay: Growth inhibition of human HOP62 cells assessed as cell growth at 10^-5 M after 48 hrs by sulforhodamine B assay relative to control; type: functional; settings: HOP-62, 48 h, read-out: Activity; procedure, shortened: as §2
NCI-H522 = assay: Growth inhibition of human NCI-H522 cells assessed as cell growth at 10^-5 M after 48 hrs by sulforhodamine B assay relative to control; type: functional; settings: NCI-H522, 48 h, read-out: Activity; procedure, shortened: as §2
Cathepsin K = biological target: T1, Cathepsin K (Homo sapiens, UniProt P43235); assay: Inhibition of human cathepsin K
T1 sequence (P43235 whole entry): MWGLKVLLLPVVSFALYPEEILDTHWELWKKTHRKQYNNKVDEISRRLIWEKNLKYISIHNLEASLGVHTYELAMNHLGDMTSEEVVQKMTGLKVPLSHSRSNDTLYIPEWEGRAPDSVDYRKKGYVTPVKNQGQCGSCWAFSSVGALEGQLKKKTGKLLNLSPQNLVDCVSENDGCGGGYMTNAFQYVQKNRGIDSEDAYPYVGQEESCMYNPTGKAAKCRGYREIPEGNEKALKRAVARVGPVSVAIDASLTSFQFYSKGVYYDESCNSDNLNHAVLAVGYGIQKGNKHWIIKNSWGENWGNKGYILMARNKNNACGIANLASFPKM

SF-295 = assay: Growth inhibition of human SF295 cells assessed as cell growth at 10^-5 M after 48 hrs by sulforhodamine B assay relative to control; type: functional; settings: SF-295, 48 h, read-out: Activity; procedure, shortened: as §2

Compound `Cc1ccc(-c2csc(=N)n2CC(=O)N2CCN(c3ccccc3)CC2)cc1` has a growth at 10 µM (UACC-257) of 106%, a growth at 10 µM (SF-539) of 100% and a growth at 10 µM (DU-145) of 104%. It also gave a growth at 10 µM (M14) of 108%, a growth at 10 µM (SW-620) of 105% and a growth at 10 µM (ACHN) of 81.2%. For the same compound, the growth at 10 µM (MDA-MB-468) was 97.6%, the growth at 10 µM (UACC-62) was 85.9% and the growth at 10 µM (SR) was 98.8%. The growth at 10 µM (TK-10) was 140%, the growth at 10 µM (MCF7) was 81.4% and the growth at 10 µM (SK-MEL-28) was 100%. It also gave a growth at 10 µM (OVCAR-4) of 88.4%, a growth at 10 µM (NCI-H460) of 105% and a growth at 10 µM (HOP-62) of 111%. It also gave a growth at 10 µM (NCI-H522) of 95.5% and a Ki (Cathepsin K) of 10.8 µM.

In the case of `N=c1scc(-c2ccc(Cl)cc2)n1CC(=O)N1CCN(c2ccccc2)CC1`, the growth at 10 µM (UACC-257) is reported as 105%, the growth at 10 µM (SF-539) is reported as 100% and the growth at 10 µM (DU-145) is reported as 114%. For the same compound, the growth at 10 µM (M14) was 99.7%, the growth at 10 µM (SW-620) was 104% and the growth at 10 µM (ACHN) was 96.1%. It also gave a growth at 10 µM (MDA-MB-468) of 89.8%, a growth at 10 µM (UACC-62) of 98.1% and a growth at 10 µM (SR) of 88%. It also gave a growth at 10 µM (TK-10) of 87.2%, a growth at 10 µM (SF-295) of 89.7% and a growth at 10 µM (MCF7) of 90.8%. For the same compound, the growth at 10 µM (SK-MEL-28) was 98.6%, the growth at 10 µM (OVCAR-4) was 86.4% and the growth at 10 µM (NCI-H460) was 101%. It also gave a growth at 10 µM (HOP-62) of 109%, a growth at 10 µM (NCI-H522) of 76.9% and a Ki (Cathepsin K) of 11.1 µM.

Compound `N=c1scc(-c2ccccc2)n1CC(=O)N1CCN(c2ccccc2)CC1` has a growth at 10 µM (UACC-257) of 108%, a growth at 10 µM (SF-539) of 97.2% and a growth at 10 µM (DU-145) of 111%. It also gave a growth at 10 µM (M14) of 101%, a growth at 10 µM (SW-620) of 101% and a growth at 10 µM (ACHN) of 83.4%. It also gave a growth at 10 µM (MDA-MB-468) of 107%, a growth at 10 µM (UACC-62) of 93.5% and a growth at 10 µM (SR) of 89.9%. It also gave a growth at 10 µM (TK-10) of 127%, a growth at 10 µM (SF-295) of 72.4% and a growth at 10 µM (MCF7) of 95.3%. It also gave a growth at 10 µM (SK-MEL-28) of 98.8%, a growth at 10 µM (OVCAR-4) of 90.5% and a growth at 10 µM (NCI-H460) of 96.4%. For the same compound, the growth at 10 µM (HOP-62) was 96.6%, the growth at 10 µM (NCI-H522) was 85.1% and the Ki (Cathepsin K) was 11.6 µM.

`CC(=O)N1CCN(C(=O)Cn2c(-c3ccc(C)cc3)csc2=N)CC1` was tested, and the growth at 10 µM (UACC-257) was 102%, the growth at 10 µM (SF-539) was 99.9% and the growth at 10 µM (DU-145) was 110%. It also gave a growth at 10 µM (M14) of 97.9%, a growth at 10 µM (SW-620) of 97.6% and a growth at 10 µM (ACHN) of 92.8%. The growth at 10 µM (MDA-MB-468) was 94.3%, the growth at 10 µM (UACC-62) was 74.2% and the growth at 10 µM (SR) was 81.3%. For the same compound, the growth at 10 µM (TK-10) was 121%, the growth at 10 µM (MCF7) was 88.9% and the growth at 10 µM (SK-MEL-28) was 98.9%. The growth at 10 µM (OVCAR-4) was 97%, the growth at 10 µM (NCI-H460) was 103% and the growth at 10 µM (HOP-62) was 101%. The growth at 10 µM (NCI-H522) was 76.9% and the Ki (Cathepsin K) was 24 µM.

In the case of `CC(=O)N1CCN(C(=O)Cn2c(-c3ccc(Cl)cc3)csc2=N)CC1`, the growth at 10 µM (UACC-257) is reported as 91%, the growth at 10 µM (SF-539) is reported as 90.2% and the growth at 10 µM (DU-145) is reported as 99%. For the same compound, the growth at 10 µM (M14) was 95.1%, the growth at 10 µM (SW-620) was 106% and the growth at 10 µM (ACHN) was 90.7%. The growth at 10 µM (MDA-MB-468) was 82.9%, the growth at 10 µM (UACC-62) was 81.9% and the growth at 10 µM (SR) was 74.7%. For the same compound, the growth at 10 µM (TK-10) was 82.1%, the growth at 10 µM (MCF7) was 84.5% and the growth at 10 µM (SK-MEL-28) was 90.8%. It also gave a growth at 10 µM (OVCAR-4) of 77.2%, a growth at 10 µM (NCI-H460) of 101% and a growth at 10 µM (HOP-62) of 93.4%. The growth at 10 µM (NCI-H522) was 62.1% and the Ki (Cathepsin K) was 24.2 µM.

In the case of `Cc1ccc(-c2csc(=N)n2CC(=O)N2CCN(C)CC2)cc1`, the growth at 10 µM (UACC-257) is reported as 102%, the growth at 10 µM (SF-539) is reported as 101% and the growth at 10 µM (DU-145) is reported as 109%. For the same compound, the growth at 10 µM (M14) was 105%, the growth at 10 µM (SW-620) was 98.4% and the growth at 10 µM (ACHN) was 81.2%. For the same compound, the growth at 10 µM (MDA-MB-468) was 98.6%, the growth at 10 µM (UACC-62) was 72.6% and the growth at 10 µM (SR) was 86.5%. It also gave a growth at 10 µM (TK-10) of 129%, a growth at 10 µM (SF-295) of 83.4% and a growth at 10 µM (MCF7) of 93.2%. The growth at 10 µM (SK-MEL-28) was 97.5%, the growth at 10 µM (OVCAR-4) was 87.4% and the growth at 10 µM (NCI-H460) was 102%. For the same compound, the growth at 10 µM (HOP-62) was 99.5%, the growth at 10 µM (NCI-H522) was 80.6% and the Ki (Cathepsin K) was 8.71 µM.
